Measured values gathered from unrelated publications.
Each line is one published result; the experiments were not run side by side.
Target: Serine/threonine-protein kinase ULK1 (ULK1, Homo sapiens, UniProt O75385)
One construct used (O75385 1-1050): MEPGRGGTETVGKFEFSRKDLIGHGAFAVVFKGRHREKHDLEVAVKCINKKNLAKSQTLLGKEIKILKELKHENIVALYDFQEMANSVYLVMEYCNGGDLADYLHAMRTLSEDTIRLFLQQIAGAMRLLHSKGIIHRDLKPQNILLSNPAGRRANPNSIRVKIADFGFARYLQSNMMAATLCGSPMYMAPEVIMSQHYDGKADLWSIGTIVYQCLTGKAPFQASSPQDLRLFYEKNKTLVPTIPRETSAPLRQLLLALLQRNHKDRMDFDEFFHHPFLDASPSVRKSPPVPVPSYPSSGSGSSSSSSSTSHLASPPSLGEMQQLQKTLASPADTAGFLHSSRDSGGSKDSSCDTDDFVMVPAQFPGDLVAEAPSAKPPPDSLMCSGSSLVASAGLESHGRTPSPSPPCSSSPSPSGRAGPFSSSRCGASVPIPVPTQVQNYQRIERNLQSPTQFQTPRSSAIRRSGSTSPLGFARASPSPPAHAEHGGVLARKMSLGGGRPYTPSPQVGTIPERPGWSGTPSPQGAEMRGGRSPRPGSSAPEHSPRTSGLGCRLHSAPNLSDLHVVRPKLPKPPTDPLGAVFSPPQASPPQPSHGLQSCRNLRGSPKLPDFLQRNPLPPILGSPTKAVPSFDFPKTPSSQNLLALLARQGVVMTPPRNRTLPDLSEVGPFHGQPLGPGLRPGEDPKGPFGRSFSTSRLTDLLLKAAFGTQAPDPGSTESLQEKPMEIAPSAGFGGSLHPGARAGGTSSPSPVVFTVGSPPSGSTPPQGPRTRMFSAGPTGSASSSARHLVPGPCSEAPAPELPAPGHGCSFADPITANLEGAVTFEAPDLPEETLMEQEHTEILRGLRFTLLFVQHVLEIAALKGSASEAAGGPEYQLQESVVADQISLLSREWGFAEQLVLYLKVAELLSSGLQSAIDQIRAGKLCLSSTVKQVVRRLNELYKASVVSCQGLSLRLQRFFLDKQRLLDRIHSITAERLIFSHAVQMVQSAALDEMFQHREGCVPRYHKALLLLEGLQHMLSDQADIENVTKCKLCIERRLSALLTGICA

With `CCCCC(=O)Nc1ccc(-c2ccc3ncn(CCC)c(=O)c3c2)cn1` the remaining binding was 94% (binding; competition with immobilised ligand; 0.5 µM).
`C[C@]1(O)CCCN(c2nc(Nc3ccc(S(=O)(=O)N[C@H]4CC[C@H](CN5CCN(c6ccc(C7CCC(=O)NC7=O)cc6F)CC5)CC4)cc3F)ncc2C(F)(F)F)C1` (stereo partly drawn) gave a remaining binding of 49% (binding; competition with immobilised ligand; 1 µM).
`COc1ccc2oc(-c3ccc4nc(N)oc4c3)c/c(=N\c3ccccc3NC(=O)CCN)c2c1` has a remaining binding of 99% (binding; 1 µM).
For `COc1ccc2[nH]c3c4[nH]c5ccc(OC)cc5c4c4c(c3c2c1)C(=O)NC4=O`, the remaining binding was 100% (binding; 1 µM).
For `CO[C@@H]1[C@H](N(C)C(=O)c2ccccc2)C[C@H]2O[C@]1(C)n1c3ccccc3c3c4c(c5c6ccccc6n2c5c31)C(=O)NC4`, the inhibition was 7% (enzyme activity; inhibitor; 1 µM).
`C1=C/COCc2cc(ccc2OCCN2CCCC2)Nc2nccc(n2)-c2cccc(c2)COC/1` gave a remaining signal of 90% (cell-free assay; 0.1 µM).
For `C[C@H]1CC[C@H](n2c3cnccc3c3cnc(Nc4ccc5c(n4)CCN(C(=O)CO)C5)nc32)CC1`, the remaining signal was 94% (cell-free assay; 1 µM).
With `C=CC(=O)N1CCC([C@@H]2CCNc3c(C(N)=O)c(-c4ccc(Oc5ccccc5)cc4)nn32)CC1` the inhibition was 0% (enzyme activity; inhibitor; 1 µM).
For `Cc1cc(S(=O)(=O)N[C@H]2CC[C@H](CN3CCN(c4ccc(C5CCC(=O)NC5=O)cc4F)CC3)CC2)ccc1Nc1ncc(C(F)(F)F)c(N2CCC[C@](C)(O)C2)n1` (stereo partly drawn), the remaining binding was 5.7% (binding; competition with immobilised ligand; 1 µM).
